# Data taken from PubChem BioAssay AID720717 (ICCB-Longwood Screening Facility, Harvard Medical School, 2013).
# Values joined by “and” are separate entries in the source; they are usually repeats but may differ in a detail not shown here. Identical values can stand only once. Screen size: about 51,000 compounds; about 150 (0.29%) were called active. What follows is part of a selection rich in actives, with near analogues and random picks from the rest. Unmarked numbers belong to inactive results.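 The calls were made as follows: active = both repeat wells score below -2 in polarization z-score versus plate sample wells, excluding overly bright wells; inactive = the rest.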
# Test system: LANA (ORF73) N-terminal peptide binding to nucleosomes, Human herpesvirus 8
# Experiment: inhibitors of KSHV LANA-nucleosome binding, primary screen, biochemical, fluorescence polarization, FITC-LANA1-23, chicken nucleosomes (AID 720717)
# Settings: FITC-LANA1-23 / chicken nucleosome fluorescence polarization; active compounds read low
# Procedure, shortened: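 System – purified chicken nucleosomes with FITC-labelled LANA N-terminal peptide (1-23) · Amount – 240 nM purified chicken nucleosomes (480 nM peptide binding sites), final · Also added – 50 nM FITC-LANA1-23 probe · Medium – TEN-BT buffer, pH 7.5 · Incubation – compound with peptide–nucleosome mix 10–45 min at room temperature · Detection – fluorescence polarization, ex 480 nm, em 535 nm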
row,SMILES,z-score
1,CN(C)c1ccc(-c2nnc(-c3cccnc3)o2)cc1,-0.139
2,O=C(CC1OCCN(Cc2ccccc2)C1=O)Nc1ccc(F)cc1 (stereo not given),0.194
3,O=C1CC(NC2CCN(S(=O)(=O)c3ccc(Cl)cc3)CC2)C(=O)N1 (stereo not given),2.47
4,Clc1ccc(C2N=C(c3cnccn3)NN2)cc1 (stereo not given),-2.98 (active)
5,O=C(C1CCN(Cc2cnn(-c3ccccc3)c2-n2cccc2)CC1)N1CCC2(CC1)OCCO2,0.0245
6,O=C1c2ccccc2OCC12COC(c1ccccc1)OC2 (stereo not given),-1.2
7,CC1=CCCC(C)(C)C1/C=C/C(C)=N/O (stereo not given),-1.1
8,COc1ccc(CCN2C(=O)CSC2c2ccc3cccc(O)c3n2)cc1OC (stereo not given),1.12
9,CCOc1ccc(/C=N/NC(=O)Cc2cc(=O)[nH][nH]2)cc1,-1.01
10,COc1cc(Br)cc(/C=N/O)c1O,-0.372
11,C=C(C)Cn1nc(C)c(-c2cc(C(=O)O)[nH]n2)c1C,-0.083
12,Cc1ccc(C(=O)CSc2nnc3[nH]c(=O)c(C)nn23)cc1,-1.31
13,O=C1NC(c2ccccc2)=NC1(Nc1ccccn1)C(F)(F)F (stereo not given),0.245
14,O=c1c(-c2cc3ccccc3o2)[n+]([O-])c2ccccc2n1O,-2.61 (active)
15,COC(=O)CSc1nc(-c2ccccc2)cc(C)c1C#N,-0.143
16,C=CCOC(=O)c1cc(-c2ccc(/C=C3/NC(=S)NC3=O)o2)ccc1Cl,0.594
17,COc1ccc(CNC(=O)C(NS(=O)(=O)c2cccc3nsnc23)C(C)C)cc1 (stereo not given),-1.48
18,CCNc1nc(N2CCOCC2)c2ccccc2n1,1.02
19,CCOC(=O)NCc1cc(C(=O)O)ccc1O,0.19
20,COc1cc(-c2nc3ccccn3c2NC2CCCC2)ccc1O,-0.532

row,SMILES,z-score
1,C(=N\N(Cc1ccccc1)Cc1ccccc1)/c1ccco1,-1.14
2,COc1cccc(N2C(=O)C=CC2=O)c1,0.499
3,O=C(Nc1ccc2nc(CN3CCCCC3)[nH]c2c1)c1cccs1,-0.0365
4,CCOC(=O)c1nn(-c2ccccc2)c(C(=O)OCC)c1N(C(=O)CC)C(=O)CC,-0.275
5,CC(Oc1ccccc1)c1ccnc2ncnn12 (stereo not given),1.01
6,CN(C(=O)CSc1nc(N)cc(=O)[nH]1)c1ccccc1,-0.19
7,O=C(CN1Cc2ccccc2C1=O)N1CC=C(c2ccccc2)CC1,-0.481
8,COCCNC(=O)N1c2ccccc2Sc2ccccc21,0.827
9,O=c1[nH]ncc2c1[nH]c1ccccc12,0.221
10,Cc1ccc2c(c1)cc(CN(Cc1ccco1)C(=O)c1ccccc1)c1nnnn12,0.235
11,N/C(=N\OC(=O)CC1CCCCC1)c1ccccc1,-0.568
12,COc1ccc(C2=NS(=O)(=O)N(C)C(C(=O)NCC(C)C)=C2)cc1OC,-0.724
13,O=C1c2ccccc2C(=O)N1CNc1ccc(I)cc1,-0.239
14,Cc1c(NC(=O)c2ccc3c(c2)C(=O)N(C)C3=O)cccc1C(=O)O,-0.278
15,O=C(COc1ccccc1)n1c(=O)oc2ccccc21,-1.36
16,CN1C(=O)/C(=C/C=C2\SCCN2C)OC1=S,-2.92 (active)
17,CCN(Cc1ccccc1)C(=O)C1CCN(Cc2cc(Br)c(O)c(OC)c2)CC1,-0.834
18,Nc1no[n+]([O-])c1C(=O)NCCO,0.91
19,COc1cccc(/C=N/NC(=O)c2cccc(C)c2)c1O,-0.518
20,CC[N+](C)(CC)CCC[n+]1c(-c2ccccc2)c2cc(N)ccc2c2ccc(N)cc21,-3.89 (active) and -3.44 (active)
